Data published in ChEMBL document CHEMBL1139079, “Synthesis and HIV-1 integrase inhibitory activity of spiroundecane(ene) derivatives” (Bioorg Med Chem Lett, 2007).
pIC50: −log10 of the molar value. The source made the active and inactive calls. No cut-off for these calls is given here.

Key:
[1] = biological target: T1, Human immunodeficiency virus type 1 integrase (Human immunodeficiency virus 1, UniProt Q7ZJM1); test: (§1) Inhibition of recombinant HIV1 integrase 3'-end processing activity
Summary of the method: (§2)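 Recombinant HIV-1 integrase with a 21 bp duplex substrate, 5'-[32P]-labelled. 3'-processing read as release of the terminal dinucleotide; strand transfer read as DNA products longer than the starting substrate. Products resolved by PAGE. IC50 given as mean and standard deviation of at least three independent experiments.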

[2] = biological target: T1, Human immunodeficiency virus type 1 integrase; test: (§3) Inhibition of recombinant HIV1 integrase strand transfer activity; summary of the method: as §2
[3] = Cytotoxicity against MT2 cells; type: cell-based; settings: human
[4] = biological target: Human immunodeficiency virus type 1 integrase (Human immunodeficiency virus 1) (UniProt Q7ZJM1); test: as §1; summary of the method: as §2
[5] = biological target: Human immunodeficiency virus type 1 integrase (Human immunodeficiency virus 1) (UniProt Q7ZJM1); test: as §3; summary of the method: as §2
[6] = biological target: T1, Human immunodeficiency virus type 1 integrase; test: Inhibition of recombinant HIV1 integrase mediated-disintegration activity
Summary of the method: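 Reverse of strand transfer, run with recombinant HIV-1 integrase on a Y-oligomer substrate carrying a 5'-[32P] label. Cleavage of the 34-mer strand releases a radiolabelled 19-bp oligonucleotide, which was detected by PAGE after reactions over a range of drug concentrations. IC50 derived from the gel analysis.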

T1 sequence (Q7ZJM1 whole entry): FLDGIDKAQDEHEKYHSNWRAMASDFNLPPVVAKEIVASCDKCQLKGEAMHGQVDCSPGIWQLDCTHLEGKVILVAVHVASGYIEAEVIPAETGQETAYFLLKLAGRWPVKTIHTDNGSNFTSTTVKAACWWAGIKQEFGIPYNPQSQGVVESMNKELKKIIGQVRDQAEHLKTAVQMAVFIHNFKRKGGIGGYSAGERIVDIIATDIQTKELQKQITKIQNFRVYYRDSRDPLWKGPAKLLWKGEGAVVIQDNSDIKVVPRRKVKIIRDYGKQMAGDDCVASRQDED
Sequence of Human immunodeficiency virus type 1 integrase (Human immunodeficiency virus 1) (Q7ZJM1 as listed by the source): as the sequence (Q7ZJM1 whole entry) above

Row | SMILES | pIC50 [1] | pIC50 [2] | CC50 [3] [µM] | Activity [4] | Activity [5] | pIC50 [6]
1 | COc1ccc([C@@H]2CC(=O)C[C@H](c3ccco3)C23C(=O)OC(C)(C)OC3=O)cc1 | 3.88 | 4.44 | > 111 | – | – | –
2 | CC1(C)OC(=O)C2(C(=O)O1)[C@@H](c1ccco1)CC(=O)C[C@H]2c1ccccc1Cl | – | – | > 111 | inactive | inactive | –
3 | CC1(C)OC(=O)C2(C(=O)O1)[C@@H](c1ccco1)CC(=O)C[C@H]2c1ccc(F)cc1 | – | – | > 111 | inactive | inactive | –
4 | CC1(C)OC(=O)C2(C(=O)O1)[C@@H](c1ccco1)CC(=O)C[C@H]2c1c[nH]c2ccccc12 | 4.95 | 5.02 | > 111 | – | – | 4.72
5 | COc1ccc([C@@H]2CC(=O)C[C@H](c3ccccc3OC)C23C(=O)OC(C)(C)OC3=O)cc1O | – | – | > 111 | inactive | inactive | –
6 | COc1ccc([C@@H]2CC(=O)C[C@H](c3ccco3)C23C(=O)OC(C)(C)OC3=O)cc1OC | 3.95 | 4.04 | > 111 | – | – | –
7 | COc1cccc([C@@H]2CC(=O)C[C@H](c3ccco3)C23C(=O)OC(C)(C)OC3=O)c1OC | 4.35 | 4.35 | > 111 | – | – | –
8 | CC1(C)OC(=O)C2(C(=O)O1)[C@@H](c1ccco1)CC(=O)C[C@H]2c1ccc(Br)cc1 | – | – | > 111 | inactive | inactive | –
9 | COc1ccc([C@H]2CC(=O)CCC23C(=O)OC(C)(C)OC3=O)cc1 | 3.85 | 4.01 | > 111 | – | – | –
10 | CC1(C)OC(=O)C2(C(=O)O1)[C@@H](c1ccco1)CC(=O)C[C@H]2c1ccccc1 | 3.85 | 3.88 | > 111 | – | – | –
11 | COc1ccc([C@@H]2CC(=O)C[C@H](c3ccco3)C23C(=O)OC(C)(C)OC3=O)c(C)c1 | – | – | > 111 | inactive | inactive | –
12 | CC1(C)OC(=O)C2(C(=O)O1)[C@@H](c1ccco1)CC(=O)C[C@H]2c1ccco1 | 4.48 | 4.75 | > 111 | – | – | 4.09
13 | CCOC(=O)C1=C(O)CCC2(C(=O)OC(C)(C)OC2=O)[C@H]1c1ccco1 | 4.17 | 4.36 | > 111 | – | – | 3.67
14 | COc1ccc([C@@H]2CC(=O)C[C@H](c3ccco3)C23C(=O)OC(C)(C)OC3=O)cc1O | – | – | > 111 | inactive | inactive | –
15 | CCOC(=O)C1=C(O)CCC2(C(=O)OC(C)(C)OC2=O)[C@H]1c1ccccc1OC | – | 3.55 | > 111 | inactive | – | –
